Measurements reported in ChEMBL document CHEMBL1125336, “New bronchodilators. 1. 1,5-Substituted 1H-imidazo[4,5-c]quinolin-4(5H)-ones” (J Med Chem, 1992).

Assays:
[1] = species: Cavia porcellus; assay: Inhibition of the Schulz-Dale (SD) reaction-induced contraction in trachea of guinea pig; format: functional
Summary of the method: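 Tracheal zig-zag strips from passively sensitized guinea pigs, equilibrated 1 h in Krebs-Henseleit under 95% O2-5% CO2 at 37 °C. Contraction induced by OA at 10 µg/mL final bath concentration. Drug added cumulatively at 7-min intervals once contraction reached plateau; isotonic recording, relaxation scaled to papaverine maximum. Triplicate curves with 4–5 concentrations; IC50 by logit-log fit.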

[2] = system: Cavia porcellus; assay: Effect on collapse time of antigen-induced bronchospasm in passively sensitized guinea pigs (at 50 mg/kg, po).MCT for untreated animals is 254+/-18.; format: functional
[3] = system: Mus musculus; assay: Acute lethal toxicity (minimum lethal dose; MLD, po) in mice.; format: organism-based; conditions: in vivo
Summary of the method: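 Male dd mice (20–25 g), n = 3 per dose, given compound orally. Deaths observed for 7 days; MLD taken as the dose killing at least one mouse.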

[4] = system: Cavia porcellus; assay: Effect on collapse time of antigen-induced bronchospasm in passively sensitized guinea pigs (at 25 mg/kg, po).MCT for untreated animals is 254+/-18.; format: functional
[5] = species: Cavia porcellus; assay: Inhibitory effect on spasmogen (leukotriene, LTD4) induced contraction of guinea pig tracheal strips.; format: functional; conditions: Trachea
Summary of the method: (§1)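 Zig-zag tracheal strips from normal guinea pigs, equilibrated 1 h in Krebs–Henseleit (95% O2/5% CO2, 37 °C). Contracted with carbachol 3 × 10⁻⁶ mol final, histamine 3 × 10⁻⁵ mol, or LTD4 50 µg/mL. Drug added cumulatively every 7 min after the plateau; isotonic recording. IC50 for 50% relaxation by least-squares regression.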

[6] = species: Cavia porcellus; assay: Inhibitory effect on spasmogen (histamine) induced contraction of guinea pig tracheal strips.; format: functional; conditions: Trachea; summary of the method: as §1
[7] = system: Cavia porcellus; assay: Effect on left ventricular dP/dtmax 0(mins) after intravenous administration in anesthetized guinea pigs after a intravenous administration of 3 mg/kg; format: functional, Heart left ventricle
Summary of the method: (§2)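 Male guinea pigs anesthetized with pentobarbital sodium (50 mg/kg ip), ventilated via tracheotomy with room air (60/min, 10 mL/kg). Left-ventricular cannula via left common carotid to a pressure transducer for LVP and LV dP/dtmax; heart rate triggered by LVP. Drug given iv through the left jugular vein, vehicle PEG 400 diluted with saline. Change expressed as % of pretreatment value; mean ± SEM, n = 5.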

[8] = system: Cavia porcellus; assay: Effect on heart rate 0(mins) after intravenous administration in anesthetized guinea pigs after intravenous administration of 3 mg/kg; format: functional; summary of the method: as §2
[9] = system: Cavia porcellus; assay: Effect of the compound (intravenous administration) on anaphylactic bronchoconstriction in passively sensitized guinea pigs.; format: functional; conditions: Lung
Summary of the method: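 Male Hartley guinea pigs (350–450 g) passively sensitized ip with rabbit anti-OA serum 16–24 h before. Urethane anesthesia (1.5 g/kg ip), gallamine 10 mg/kg iv, ventilated 60–70 strokes/min. Konzett–Rössler air overflow after OA challenge 5 mg/kg iv. Compound in PEG 400 diluted with saline, given iv 90 s after challenge. ED50 by linear regression of AUC versus log dose.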

[10] = system: Cavia porcellus; assay: Effect on heart rate 1(mins) after intravenous administration in anesthetized guinea pigs after intravenous administration of 3 mg/kg; format: functional; summary of the method: as §2
[11] = system: Cavia porcellus; assay: Effect on heart rate 5(mins) after intravenous administration in anesthetized guinea pigs after intravenous administration of 3 mg/kg; format: functional; summary of the method: as §2
[12] = system: Cavia porcellus; assay: Effect on left ventricular dP/dtmax 5(mins) after intravenous administration in anesthetized guinea pigs after a intravenous administration of 3 mg/kg; format: functional, Heart left ventricle; summary of the method: as §2
[13] = system: Cavia porcellus; assay: Effect on heart rate 3(mins) after intravenous administration in anesthetized guinea pigs after intravenous administration of 3 mg/kg; format: functional; summary of the method: as §2
[14] = system: Cavia porcellus; assay: Effect of the compound (peroral administration) on anaphylactic bronchoconstriction in passively sensitized guinea pigs.; format: functional; conditions: Lung, po
Summary of the method: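 Male Hartley guinea pigs (350–450 g) passively sensitized ip with rabbit anti-OA serum 16–24 h before. Urethane-anesthetized, gallamine-paralysed, ventilated. Air overflow (Konzett–Rössler) after OA 5 mg/kg iv. Compound suspended in 0.3% Tween 80, given orally 1 h before challenge. ED50 by linear regression of AUC versus log dose.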

[15] = system: Cavia porcellus; assay: Effect on left ventricular dP/dtmax 3(mins) after intravenous administration in anesthetized guinea pigs after a intravenous administration of 3 mg/kg; format: functional, Heart left ventricle; summary of the method: as §2
[16] = system: Cavia porcellus; assay: Effect on left ventricular dP/dtmax 1(mins) after intravenous administration in anesthetized guinea pigs after a intravenous administration of 3 mg/kg; format: functional, Heart left ventricle; summary of the method: as §2
[17] = species: Cavia porcellus; assay: Inhibitory effect on spasmogen (carbachol) induced contraction of guinea pig tracheal strips.; format: functional; conditions: Trachea; summary of the method: as §1
[18] = system: Cavia porcellus; assay: Effect on collapse time of antigen-induced bronchospasm in passively sensitized guinea pigs (at 25 mg/kg, po). MCT for untreated animals is 254+/-18; format: functional
[19] = system: Cavia porcellus; assay: Effect on left ventricular dP/dtmax 3(mins) after intravenous administration in anesthetized guinea pigs; format: functional, Heart left ventricle
Summary of the method: (§3)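 Male guinea pigs under pentobarbital (50 mg/kg ip), tracheotomy, room-air ventilation at 60/min, 10 mL/kg. Carotid cannula advanced into the left ventricle to read LVP and LV dP/dtmax; heart rate triggered from LVP. Single 3 mg/kg iv dose via jugular vein. Values are percent of pretreatment, n = 5.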

[20] = system: Cavia porcellus; assay: Effect on left ventricular dP/dtmax 5(mins) after intravenous administration in anesthetized guinea pigs; format: functional, Heart left ventricle; summary of the method: as §3
[21] = system: Cavia porcellus; assay: Effect on heart rate 0(mins) after intravenous administration in anesthetized guinea pigs.; format: functional; summary of the method: as §3
[22] = system: Cavia porcellus; assay: Effect on heart rate 5(mins) after intravenous administration in anesthetized guinea pigs; format: functional; summary of the method: as §3
[23] = system: Cavia porcellus; assay: Effect on heart rate 3(mins) after intravenous administration in anesthetized guinea pigs; format: functional; summary of the method: as §3
[24] = system: Cavia porcellus; assay: Effect on heart rate 1(mins) after intravenous administration in anesthetized guinea pigs.; format: functional; summary of the method: as §3
[25] = system: Cavia porcellus; assay: Effect on left ventricular dP/dtmax 1(mins) after intravenous administration in anesthetized guinea pigs.; format: functional, Heart left ventricle; summary of the method: as §3
[26] = system: Cavia porcellus; assay: Effect on left ventricular dP/dtmax 0(mins) after intravenous administration in anesthetized guinea pigs.; format: functional, Heart left ventricle; summary of the method: as §3

SMILES	IC50 [1] [µM]	MLD [3] [mg/kg]	also measured
CCCCn1c(=O)c2ncn(Cc3ccccc3)c2c2ccccc21	> 30		
CCCCn1cnc2c(=O)n(CCCC)c3ccccc3c21	5.47	> 300	MCT [2]: 504 s
CCCn1c(=O)c2ncn(C)c2c2ccccc21	10.7	300	
Cn1cnc2c(=O)n(CC(=O)O)c3ccccc3c21	> 30		
CCCCn1c(=O)c2ncn(C)c2c2cc(C)ccc21	7.97	> 300	MCT [2]: 356 s
CCn1c(=O)c2ncn(C)c2c2ccccc21	> 30		
CCCCn1c(=O)c2ncn(C)c2c2c(C)cccc21	> 30		
CCCCn1c(=O)c2nnn(C)c2c2ccccc21	1.58	> 300	MCT [2]: 296 s
C=CCCn1c(=O)c2ncn(C)c2c2ccccc21	5.62	200	MCT [2]: 342 s
CCCCn1c(=O)c2ncn(CCC)c2c2ccccc21	3.99	> 300	
CCCCn1c(=O)c2nc(O)n(C)c2c2ccccc21	> 30		
CCCCn1c(=O)c2ncn(-c3ccccc3)c2c2ccccc21	> 30		
Cn1cnc2c(=O)n(C)c3ccccc3c21	> 30		
CCCCn1c(=O)c2ncn(CC)c2c2ccccc21	4.9	> 300	
CCCCn1c(=O)c2nc(S)n(C)c2c2ccccc21	8.2	> 300	
CCCCn1c(=O)c2ncn(C)c2c2cc(Cl)ccc21	> 30		
COCCn1c(=O)c2ncn(C)c2c2ccccc21	> 30		

SMILES	IC50 [1] [µM]	MLD [3] [mg/kg]	also measured
Cn1cnc2c(=O)n(Cc3ccco3)c3ccccc3c21	> 30		
Cn1cnc2c(=O)n(C3CCCC3)c3ccccc3c21	6.58	300	
CCCCn1c(=O)c2ncn(C(C)C)c2c2ccccc21	2.6	> 300	MCT [4]: 425 s
CCCCn1c2c(c3c(ncn3C)c1=O)CCCC2	> 30		
CCCCn1c(=O)c2ncn(C)c2c2ccccc21	0.25	> 300	IC50 [5]: 9.19 µM; IC50 [6]: 2.12 µM; LV dP/dtmax [7]: 100%; Heart rate [8]: 100%; ED50 [9]: 0.42 mg/kg; Heart rate [10]: 98.5%; Heart rate [11]: 101%; LV dP/dtmax [12]: 99.4%; Heart rate [13]: 101%; ED50 [14]: 44.9 mg/kg; LV dP/dtmax [15]: 98.9%; LV dP/dtmax [16]: 91.6%; IC50 [17]: 27.2 µM; MCT [18]: 342 s
CCCCn1c(=O)c2nc(-c3ccc(Cl)c(Cl)c3)n(C)c2c2ccccc21	> 30		
CCCCn1c(=O)c2ncn(C)c2c2cc(OC)c(OC)cc21	> 30		
CCCCCn1c(=O)c2ncn(C)c2c2ccccc21	> 30		
CCCCn1c(=O)c2nc(-c3ccco3)n(C)c2c2ccccc21	> 30		
CCCCn1c(=O)c2nc(-c3ccc(OC)cc3)n(C)c2c2ccccc21	> 30		
CC(C)Cn1c(=O)c2ncn(C)c2c2ccccc21	> 30		
CCCCn1c(=O)c2ncn(C)c2c2ccc(Cl)cc21.Cl	1.52	> 300	MCT [2]: 289 s
CCCCn1c(=O)c2nc(-c3ccccc3)n(C)c2c2ccccc21	> 30		
CCCCn1c(=O)c2nc(C)n(C)c2c2ccccc21	> 30		
Cn1cnc2c(=O)n(Cc3ccccc3)c3ccccc3c21	> 30		
Cn1c(=O)c2[nH]cnc2n(C)c1=O.Cn1c(=O)c2[nH]cnc2n(C)c1=O.NCCN [AMINOPHYLLINE]	16.7		LV [19]: 117%; IC50 [5]: 23.6 µM; IC50 [6]: 33.2 µM; LV [20]: 116%; Heart rate [21]: 100%; ED50 [9]: 7.8 mg/kg; Heart rate [22]: 105%; Heart rate [23]: 105%; Heart rate [24]: 108%; ED50 [14]: 51.7 mg/kg; LV [25]: 125%; IC50 [17]: 37.7 µM; LV [26]: 100%
Cn1c(=O)c2nc[nH]c2n(C)c1=O.O [THEOPHYLLINE]	6.52		MCT [4]: 389 s
